# Measurements reported in article PMC5114172 (Journal of applied toxicology : JAT, 2016).
# Tests used:
# Granulocytes = test: Cell viability, trypan blue exclusion; format: cell-based, human; details: for Percent Viable Cells: Granulocytes
# PBMCs = test: Cell viability, trypan blue exclusion; format: cell-based, human; details: for Percent Viable Cells / decrease in viability: PBMCs
# [1] = system: highly purified human NKs; test: IL-1β secretion assay; format: cell-based; details: for Interleukin 1 beta secreted: NK
# Summary of the method: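 NK cells, MD-PBMCs, PBMCs or granulocytes (1.5 million/mL) or PBMC+granulocytes (0.75 million/mL each), per donor, exposed 24 h, 48 h or 6 days to 0.05–5 μM test compound diluted from DMSO stock, with DMSO controls. Supernatants kept at −70 °C. IL-1β by sandwich ELISA: HRP detection antibody, acid-stopped substrate, A450 against standards. Detection limit 3 pg/mL; triplicates; ANOVA then t test versus control, p<0.05.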
smiles,measurement,setting,value
"CCC[CH2][Sn][CH2]CCC [DBT, Dibutyltin]",Percent Viable Cells,"Granulocytes; 24 h, 0.1 μM DBT",92±5%
same,Percent Viable Cells,"Granulocytes; 24 h, 0.25 μM DBT",95±3%
same,Percent Viable Cells,"Granulocytes; 24 h, 0.5 μM DBT",94±3%
same,Percent Viable Cells,"Granulocytes; 24 h, 1 μM DBT",94±2%
same,Percent Viable Cells,"Granulocytes; 24 h, 2.5 μM DBT",92±3%
same,Percent Viable Cells,"Granulocytes; 24 h, 5 μM DBT",92±2%
same,Percent Viable Cells,"Granulocytes; 48 h, 0.05 μM DBT",93±4%
same,Percent Viable Cells,"Granulocytes; 48 h, 0.1 μM DBT",95±3%
same,Percent Viable Cells,"Granulocytes; 48 h, 0.25 μM DBT",92±5%
same,Percent Viable Cells,"Granulocytes; 48 h, 0.5 μM DBT",94±3%
same,Percent Viable Cells,"Granulocytes; 48 h, 1 μM DBT",95±2%
same,Percent Viable Cells,"Granulocytes; 48 h, 2.5 μM DBT",72±10 %
same,Percent Viable Cells,"Granulocytes; 48 h, 5 μM DBT",73±17%
same,Percent Viable Cells,"Granulocytes; 6 day, 0.05 μM DBT",51±18%
same,Percent Viable Cells,"Granulocytes; 6 day, 0.1 μM DBT",65±22%
same,Percent Viable Cells,"Granulocytes; 6 day, 0.25 μM DBT",55±33%
same,Percent Viable Cells,"Granulocytes; 6 day, 0.5 μM DBT",50±5%
same,Percent Viable Cells,"Granulocytes; 6 day, 1 μM DBT",57±9%
same,Percent Viable Cells,"Granulocytes; 6 day, 2.5 μM DBT",34±8 %
same,Percent Viable Cells,"Granulocytes; 6 day, 5 μM DBT",35±20%
same,effect on viability,"Granulocytes; granulocytes alone, 24 h, any of the DBT exposures",not affected
same,average decrease in viability,"PBMCs; PBMC, 24 h, 5 μM DBT",31%
same,Percent Viable Cells,"PBMCs; 24 h, 0.05 μM DBT",96±4%
same,Percent Viable Cells,"PBMCs; 24 h, 0.1 μM DBT",97±3%
same,Percent Viable Cells,"PBMCs; 24 h, 0.25 μM DBT",96±3%
same,Percent Viable Cells,"PBMCs; 24 h, 0.5 μM DBT",95±3%
same,Percent Viable Cells,"PBMCs; 24 h, 1 μM DBT",86±7%
same,Percent Viable Cells,"PBMCs; 24 h, 2.5 μM DBT",69±10 %
same,Percent Viable Cells,"PBMCs; 24 h, 5 μM DBT",65±8 %
same,decrease in viability,"PBMCs; 24 h, 2.5 and 5 μM DBT",25%
same,Percent Viable Cells,"PBMCs; 48 h, 0.05 μM DBT",93±3%
same,Percent Viable Cells,"PBMCs; 48 h, 0.1 μM DBT",94±4%
same,Percent Viable Cells,"PBMCs; 48 h, 0.25 μM DBT",94±4%
same,Percent Viable Cells,"PBMCs; 48 h, 0.5 μM DBT",91±8%
same,Percent Viable Cells,"PBMCs; 48 h, 1 μM DBT",74±16%
same,Percent Viable Cells,"PBMCs; 48 h, 2.5 μM DBT",56±13 %
same,decrease in viability,"PBMCs; 48 h, 2.5 μM DBT",38%
same,Percent Viable Cells,"PBMCs; 48 h, 5 μM DBT",56±8 %
same,decrease in viability,"PBMCs; 48 h, 5 μM DBT",35%
same,Percent Viable Cells,"PBMCs; 6 day, 0.05 μM DBT",68±45%
same,Percent Viable Cells,"PBMCs; 6 day, 0.1 μM DBT",87±11%
same,Percent Viable Cells,"PBMCs; 6 day, 0.25 μM DBT",69±33%
same,Percent Viable Cells,"PBMCs; 6 day, 0.5 μM DBT",68±13%
same,Percent Viable Cells,"PBMCs; 6 day, 1 μM DBT",43±12%
same,Percent Viable Cells,"PBMCs; 6 day, 2.5 μM DBT",36±25%
same,Percent Viable Cells,"PBMCs; 6 day, 5 μM DBT",42±15%
same,average of the maximum fold increase in IL-β secretion,"[1]; NK cells, 24 h, across donors",3.5 fold
same,fold increase in IL-1β secretion,"[1]; NK cells, donor KB169, 0.05 μM (50 nM) DBT",7.9 fold
same,fold increase in IL-1β secretion,"[1]; NK cells, donor KB169, 0.1 μM (100 nM) DBT",6.0 fold
same,Interleukin 1 beta secreted,"[1]; donor KB130, 24 h, 0.05 μM DBT",386 ± 41 pg/mL
same,Interleukin 1 beta secreted,"[1]; donor KB130, 24 h, 0.1 μM DBT",116 ± 27 pg/mL
same,Interleukin 1 beta secreted,"[1]; donor KB130, 24 h, 0.25 μM DBT",17 ± 20 pg/mL
same,Interleukin 1 beta secreted,"[1]; donor KB130, 48 h, 0.05 μM DBT",1372 ± 481 pg/mL
same,Interleukin 1 beta secreted,"[1]; donor KB130, 48 h, 0.1 μM DBT",298 ± 65 pg/mL
same,Interleukin 1 beta secreted,"[1]; donor KB130, 48 h, 0.25 μM DBT",139 ± 46 pg/mL
same,Interleukin 1 beta secreted,"[1]; donor KB130, 6 day, 0.05 μM DBT",782 ± 35 pg/mL
same,Interleukin 1 beta secreted,"[1]; donor KB130, 6 day, 0.1 μM DBT",550 ± 21 pg/mL
same,Interleukin 1 beta secreted,"[1]; donor KB130, 6 day, 0.25 μM DBT",142 ± 27 pg/mL
same,Interleukin 1 beta secreted,"[1]; donor KB130, 6 day, 0.5 μM DBT",46 ± 53 pg/mL
same,Interleukin 1 beta secreted,"[1]; donor KB155, 24 h, 0.05 μM DBT",2965 ± 1004 pg/mL
same,Interleukin 1 beta secreted,"[1]; donor KB155, 24 h, 0.1 μM DBT",2771 ± 70 pg/mL
same,Interleukin 1 beta secreted,"[1]; donor KB155, 24 h, 0.25 μM DBT",779 ± 25 pg/mL
same,Interleukin 1 beta secreted,"[1]; donor KB155, 24 h, 0.5 μM DBT",28 ± 23 pg/mL
same,Interleukin 1 beta secreted,"[1]; donor KB155, 48 h, 0.05 μM DBT",5235 ± 531 pg/mL
same,Interleukin 1 beta secreted,"[1]; donor KB155, 48 h, 0.1 μM DBT",4588 ± 130 pg/mL
same,Interleukin 1 beta secreted,"[1]; donor KB155, 48 h, 0.25 μM DBT",1598 ± 450 pg/mL
same,Interleukin 1 beta secreted,"[1]; donor KB155, 48 h, 0.5 μM DBT",130 ± 39 pg/mL
same,Interleukin 1 beta secreted,"[1]; donor KB155, 6 day, 0.05 μM DBT",1625 ± 164 pg/mL
same,Interleukin 1 beta secreted,"[1]; donor KB155, 6 day, 0.1 μM DBT",1572 ± 245 pg/mL
same,Interleukin 1 beta secreted,"[1]; donor KB155, 6 day, 0.25 μM DBT",960 ± 152 pg/mL
same,Interleukin 1 beta secreted,"[1]; donor KB155, 6 day, 0.5 μM DBT",138 ± 43 pg/mL
same,Interleukin 1 beta secreted,"[1]; donor KB169, 24 h, 0.05 μM DBT",1551 ± 25 pg/mL
same,Interleukin 1 beta secreted,"[1]; donor KB169, 24 h, 0.1 μM DBT",1173 ± 69 pg/mL
same,Interleukin 1 beta secreted,"[1]; donor KB169, 24 h, 0.25 μM DBT",796 ± 137 pg/mL
same,Interleukin 1 beta secreted,"[1]; donor KB169, 24 h, 0.5 μM DBT",114 ± 21 pg/mL
same,Interleukin 1 beta secreted,"[1]; donor KB169, 48 h, 0.05 μM DBT",341 ± 10 pg/mL
same,Interleukin 1 beta secreted,"[1]; donor KB169, 48 h, 0.1 μM DBT",367 ± 53 pg/mL
same,Interleukin 1 beta secreted,"[1]; donor KB169, 48 h, 0.25 μM DBT",262 ± 14 pg/mL
same,Interleukin 1 beta secreted,"[1]; donor KB169, 6 day, 0.05 μM DBT",453 ± 91 pg/mL
same,Interleukin 1 beta secreted,"[1]; donor KB169, 6 day, 0.1 μM DBT",602 ± 257 pg/mL
same,Interleukin 1 beta secreted,"[1]; donor KB169, 6 day, 0.25 μM DBT",511 ± 227 pg/mL
same,Interleukin 1 beta secreted,"[1]; donor KB169, 6 day, 0.5 μM DBT",157 ± 61 pg/mL
